Values after ≈ are worked out from the molar mass of the structure shown. Active and inactive are the calls of the source. The calls are words filed in the database; no cut-off is given here.
How the values were obtained:
Plasmodium falciparum [1] = experiment: Antimicrobial activity against chloroquine-sensitive Plasmodium falciparum 3D7 after 72 hrs; type: functional, organism-based; settings: 3D7, 72 h
Plasmodium falciparum [2] = experiment: Antimicrobial activity against chloroquine-resistant Plasmodium falciparum W2 after 72 hrs; type: functional, organism-based; settings: W2, 72 h
[3] = system: Trypanosoma brucei brucei; experiment: Antimicrobial activity against Trypanosoma brucei brucei clone 427-221a after 48 hrs; type: functional, organism-based
Method in brief: (§1)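 Bloodstream-form T. b. brucei in Baltz medium (~10^4/ml) and HL-60 cells in RPMI 1640 (~10^5/ml), both with 16.7% FBS, were exposed 48 h at 37°C in 5% CO2 to compound up to 10 µM in 1% final DMSO. Live cells were hemocytometer-counted, by motility (trypanosomes) or trypan blue exclusion (HL-60). EC50 was taken by regression versus DMSO cultures from three experiments. MIC was the lowest fully lethal concentration, judged microscopically.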

[4] = (§2) Cytotoxicity against human HL60 cells; type: cell-based, HL-60; settings: human, HL-60 cells; read-out: MIC; method in brief: as §1
HL-60 = experiment: as §2; type: cell-based; settings: Homo sapiens, HL-60; method in brief: as §1
[5] = Selectivity index, ratio of EC50 for HL60 cells to EC50 for Trypanosoma brucei brucei clone 427-221a; type: functional, HL-60; method in brief: as §1
[6] = Selectivity index, ratio of MIC for HL60 cells to MIC for Trypanosoma brucei brucei clone 427-221a; type: functional, HL-60; method in brief: as §1
Leishmania donovani = experiment: Antileishmanial activity against Leishmania donovani MHOM/SD/00/1S-2D promastigotes assessed as parasite death at 10 uM after 72 hrs; type: functional
Method in brief: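 Promastigotes seeded at 1.5 x 10^5 cells/ml in medium 199 with 10% heat-inactivated FBS. Compound added at a final 10 µM, in triplicate, in sealed flasks at 27°C for up to 7 days. Aliquots taken daily and viability read by CellTiter-Glo luminescence. Result given as percent reduction in viability relative to DMSO-treated cultures. Controls were K11777 or amphotericin B at 10 µM.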

Leishmania major [7] = experiment: Antileishmanial activity against Leishmania major MHOM/IL/81/FE/BNI amastigotes after 48 hrs; type: functional, organism-based
Method in brief: (§3)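 Peritoneal macrophages from BALB/c mice (6-8 wk) adhered 2 h at 37°C, infected 24 h with stationary-phase L. major promastigotes at 10:1 parasite:macrophage, washed, then exposed 48 h to compound at 0.0001 to 10 µM. Intracellular amastigotes stained with acridine orange/ethidium bromide and counted by fluorescence microscopy; percent amastigotes cleared versus DMSO-treated cultures; three repeats.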

Schistosoma mansoni [8] = experiment: Antimicrobial activity against Schistosoma mansoni assessed as worm vitality at 3 uM after 4 hrs; type: functional, organism-based
Method in brief: (§4)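 20-day-old worms were obtained by perfusion of BALB/c mice infected with 200 cercariae. About 20 worms/well were kept in Basch 169 with 10% bovine calf serum, preincubated 24 h at 37°C in 5% CO2, then exposed to 1, 3 or 6 µM. Vitality (feeding, flexing, gut peristalsis; death = nonmotile, shrunken, dark) was scored at 4 and 18 h in two experiments.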

Schistosoma mansoni [9] = experiment: Antimicrobial activity against Schistosoma mansoni assessed as worm vitality at 6 uM after 4 hrs; type: functional, organism-based; method in brief: as §4
Entamoeba histolytica = experiment: Antimicrobial activity against Entamoeba histolytica HM1 IMSS trophozoites after 48 hrs; type: functional, organism-based; settings: 60 h, in the assay text read “60 hrs” for “48 hrs”
Method in brief: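 Trophozoites were grown axenically in TYI-S-33 with 10% bovine adult serum and seeded at ~10^4 cells/well. Compound (range up to 10 µM) was added to 48-h log-phase cultures, then incubated 60 h at 37°C under anaerobic conditions. Viability was read by CellTiter-Glo luminescence. EC50 came from quadruplicate wells in two independent experiments.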

Trichomonas vaginalis [10] = experiment: Antimicrobial activity against Trichomonas vaginalis G3 assessed as parasite death at 10 uM after 24 hrs; type: functional
Method in brief: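 G3 strain grown in Diamond's medium at 37°C. Assay culture set up as 0.5 ml dense culture diluted into 5.0 ml complete medium. Compound at a final 10 µM for 24 h at 37°C. Motile cells counted by hemocytometer. Result is percent dead parasites relative to DMSO-treated cultures, from five separate experiments. Controls were untreated, DMSO and metronidazole.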

Plasmodium falciparum [11] = experiment: Antimalarial activity against chloroquine-resistant Plasmodium falciparum FcB1R after 72 hrs; type: functional, organism-based
[12] = system: Trypanosoma brucei brucei; experiment: Antimicrobial activity against Trypanosoma brucei brucei clone 427-221a at 1.56 uM; type: functional
MRC5 = experiment: Toxicity against human MRC5 cells at 3.13 uM; type: cell-based; settings: mrc5, 3.13 µM
J774 = experiment: Cytotoxicity against mouse J774 cells; type: cell-based
[13] = Cytotoxicity against BALB/c mouse peritoneal macrophages at 10 uM after 48 hrs hrs; type: cell-based; settings: macrophage
[14] = Cytotoxicity against BALB/c mouse peritoneal macrophages at 1 uM after 48 hrs hrs; type: cell-based; settings: macrophage
Leishmania major [15] = experiment: Antileishmanial activity against Leishmania major MHOM/IL/81/FE/BNI amastigotes after 48 hrs at 1 uM; type: functional, organism-based; method in brief: as §3
Trichomonas vaginalis [16] = experiment: Antimicrobial activity against Trichomonas vaginalis G3 assessed as parasite death at 1 uM after 24 hrs; type: functional

COc1ccc2nc3cc(Cl)ccc3c(NCCCN(C)CCCNc3c4ccc(Cl)cc4nc4ccc(OC)cc34)c2c1
EC50 (Plasmodium falciparum [1]): 790 nM | EC50 (Plasmodium falciparum [2]): 1080 nM | EC50 [3]: 0.9 nM | MIC [3]: 0.1 µM (≈ 0.0629 µg/mL) | MCC [4]: 10 µM | EC50 (HL-60): 1180 nM | Ratio EC50 [5]: 1326 | Ratio [6]: 100 | Activity (Leishmania donovani): 99% | EC50 (Leishmania major [7]): 6000 nM | Activity (Schistosoma mansoni [8]): Active | Activity (Schistosoma mansoni [9]): Active | EC50 (Entamoeba histolytica): 500 nM | Activity (Trichomonas vaginalis [10]): 92%

COc1ccc2nc3cc(Cl)ccc3c(NCCCCNCCCNc3c4ccc(Cl)cc4nc4ccc(OC)cc34)c2c1
EC50 (Plasmodium falciparum [1]): 62 nM | EC50 (Plasmodium falciparum [2]): 135 nM | EC50 (Plasmodium falciparum [11]): 61 nM | EC50 [3]: 0.7 nM | MIC [3]: 1 µM (≈ 0.629 µg/mL) | MCC [4]: 10 µM | EC50 (HL-60): 144 nM | Ratio EC50 [5]: 209 | Ratio [6]: 10 | Activity [12]: 100% | Activity (MRC5): 100% | Activity (Leishmania donovani): 96% | EC50 (Leishmania major [7]): 800 nM | Activity (Schistosoma mansoni [8]): Active | Activity (Schistosoma mansoni [9]): Active | EC50 (Entamoeba histolytica): 5000 nM | Activity (Trichomonas vaginalis [10]): 3% | Activity (J774): Toxic | Activity [13]: Toxic

COc1ccc2nc3cc(Cl)ccc3c(NCCOCCOCCNc3c4ccc(Cl)cc4nc4ccc(OC)cc34)c2c1
EC50 (Plasmodium falciparum [1]): 61 nM | EC50 (Plasmodium falciparum [2]): 74 nM | EC50 [3]: 5.8 nM | MIC [3]: 1 µM (≈ 0.632 µg/mL) | MCC [4]: 10 µM | EC50 (HL-60): 3040 nM | Ratio EC50 [5]: 524 | Ratio [6]: 10 | Activity (Leishmania donovani): 96% | EC50 (Entamoeba histolytica): 5000 nM | Activity (Trichomonas vaginalis [10]): 75% | Activity [13]: Toxic | Activity [14]: Toxic | Activity (Leishmania major [15]): inactive

COc1ccc2nc3cc(Cl)ccc3c(NCCCCN(CCCNc3c4ccc(Cl)cc4nc4ccc(OC)cc34)C(=O)[C@H](C)N)c2c1
EC50 (Plasmodium falciparum [1]): 310 nM | EC50 (Plasmodium falciparum [2]): 303 nM | EC50 [3]: 0.9 nM | MIC [3]: 1 µM (≈ 0.7 µg/mL) | MCC [4]: 10 µM | EC50 (HL-60): 225 nM | Ratio EC50 [5]: 242 | Ratio [6]: 10 | Activity (Leishmania donovani): 93% | EC50 (Entamoeba histolytica): 5000 nM | Activity (Trichomonas vaginalis [10]): 80% | Activity [13]: Toxic | Activity [14]: Toxic | Activity (Leishmania major [15]): inactive

Cc1ncc([N+](=O)[O-])n1CCO [METRONIDAZOLE]
Activity (Trichomonas vaginalis [16]): 100% | EC50 (Entamoeba histolytica): 2000 nM

COc1ccc2nc3cc(Cl)ccc3c(NCCCNCCCNc3c4ccc(Cl)cc4nc4ccc(OC)cc34)c2c1
EC50 (Plasmodium falciparum [1]): 127 nM | EC50 (Plasmodium falciparum [2]): 180 nM | EC50 (Plasmodium falciparum [11]): 55 nM | EC50 [3]: 1.1 nM | MIC [3]: 1 µM (≈ 0.615 µg/mL) | MCC [4]: 10 µM | EC50 (HL-60): 244 nM | Ratio EC50 [5]: 214 | Ratio [6]: 10 | Activity [12]: 100% | Activity (MRC5): 100% | Activity (Leishmania donovani): 95% | Activity (Schistosoma mansoni [8]): Active | Activity (Schistosoma mansoni [9]): Active | EC50 (Entamoeba histolytica): 5000 nM | Activity (Trichomonas vaginalis [10]): 23% | Activity [13]: Toxic | Activity [14]: Toxic | Activity (Leishmania major [15]): inactive

COc1ccc2nc3cc(Cl)ccc3c(NCCNCCCNCCNc3c4ccc(Cl)cc4nc4ccc(OC)cc34)c2c1
EC50 (Plasmodium falciparum [1]): 105 nM | EC50 (Plasmodium falciparum [2]): 136 nM | EC50 [3]: 1.3 nM | MIC [3]: 1 µM (≈ 0.644 µg/mL) | MCC [4]: 1 µM | EC50 (HL-60): 120 nM | Ratio EC50 [5]: 91 | Ratio [6]: 1 | Activity (Leishmania donovani): 99% | Activity (Schistosoma mansoni [8]): Active | Activity (Schistosoma mansoni [9]): Active | EC50 (Entamoeba histolytica): 5000 nM | Activity (Trichomonas vaginalis [10]): 75% | Activity [13]: Toxic | Activity [14]: Toxic | Activity (Leishmania major [15]): inactive

Source: ChEMBL document CHEMBL1143811, “Bis-acridines as lead antiparasitic agents: structure-activity analysis of a discrete compound library in vitro” (Antimicrob Agents Chemother, 2007)
